ChEMBL document CHEMBL4118076, “Azide-alkyne cycloaddition towards 1H-1,2,3-triazole-tethered gatifloxacin and isatin conjugates: Design, synthesis and in vitro anti-mycobacterial evaluation” (Eur J Med Chem, 2017)
Converted amounts (≈) assume the structure as drawn.

Experiments:
Assay type in all cases: functional
[1] = tested on: Mycobacterium tuberculosis; experiment: Antimycobacterial activity against multidrug resistant Mycobacterium tuberculosis after 3 to 7 days by rapid direct susceptibility test
Outline: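 Two-fold DMSO dilutions, 0.0125 to 200 μg/mL for H37Rv and 0.062 to 128 μg/mL for the MDR strain (resistant to INH, RIF and ethambutol), mixed with suspension containing 4×10^-3 mg cells. Sealed plates incubated at 37 °C in a wet box. Growth was read visually under high magnification at 3 days and again 7 days later. MIC is the lowest concentration giving complete growth inhibition.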

[2] = Resistance index, ratio of MIC90 for multidrug resistant Mycobacterium tuberculosis to MIC90 for Mycobacterium tuberculosis H37Rv
[3] = tested on: Mycobacterium tuberculosis; experiment: Potency index, ratio of gatifloxacin MIC90 to compound MIC90 for multidrug resistant Mycobacterium tuberculosis
[4] = tested on: Mycobacterium tuberculosis; experiment: Potency index, ratio of isoniazid MIC90 to compound MIC90 for multidrug resistant Mycobacterium tuberculosis
[5] = tested on: Mycobacterium tuberculosis; experiment: Potency index, ratio of rifampicin MIC90 to compound MIC90 for multidrug resistant Mycobacterium tuberculosis

Compound | MIC90 [1] | further results
COc1c(N2CCN(Cc3cn(CCN4C(=O)/C(=N\O)c5cc(Cl)ccc54)nn3)C(C)C2)c(F)cc2c(=O)c(C(=O)O)cn(C3CC3)c12 (centres undefined) | 2 µg/mL (≈ 2.95 µM) | –
COc1c(N2CCN(Cc3cn(CCN4C(=O)C(=O)c5cc(C)ccc54)nn3)C(C)C2)c(F)cc2c(=O)c(C(=O)O)cn(C3CC3)c12 (centres undefined) | 1 µg/mL (≈ 1.55 µM) | Ratio [2]: < 1
COc1c(N2CCN(Cc3cn(CCN4C(=O)C(=O)c5cc(Cl)ccc54)nn3)C(C)C2)c(F)cc2c(=O)c(C(=O)O)cn(C3CC3)c12 (centres undefined) | 0.5 µg/mL (≈ 0.753 µM) | –
CO/N=C1\C(=O)N(CCn2cc(CN3CCN(c4c(F)cc5c(=O)c(C(=O)O)cn(C6CC6)c5c4OC)CC3C)nn2)c2ccc(Cl)cc21 (centres undefined) | 0.25 µg/mL (≈ 0.361 µM) | Ratio [3]: >=4 - 512; Ratio [4]: >=4 - 512; Ratio [5]: >=4 - 512
NNC(=O)c1ccncc1 [ISONIAZID] | > 128 µg/mL | –
COc1c(N2CCN(Cc3cn(CCN4C(=O)C(=O)c5cc(F)ccc54)nn3)C(C)C2)c(F)cc2c(=O)c(C(=O)O)cn(C3CC3)c12 (centres undefined) | 0.5 µg/mL (≈ 0.772 µM) | Ratio [2]: < 1
CO/N=C1\C(=O)N(CCn2cc(CN3CCN(c4c(F)cc5c(=O)c(C(=O)O)cn(C6CC6)c5c4OC)CC3C)nn2)c2ccc(C)cc21 (centres undefined) | 0.5 µg/mL (≈ 0.743 µM) | Ratio [2]: < 1
CO[C@H]1/C=C/O[C@@]2(C)Oc3c(C)c(O)c4c(O)c(c(/C=N/N5CCN(C)CC5)c(O)c4c3C2=O)NC(=O)/C(C)=C\C=C\[C@H](C)[C@H](O)[C@@H](C)[C@@H](O)[C@@H](C)[C@H](OC(C)=O)[C@@H]1C [RIFAMPIN] | 32 µg/mL (≈ 38.9 µM) | –
COc1c(N2CCN(Cc3cn(CCN4C(=O)/C(=N\O)c5ccccc54)nn3)C(C)C2)c(F)cc2c(=O)c(C(=O)O)cn(C3CC3)c12 (centres undefined) | 8 µg/mL (≈ 12.4 µM) | –
COc1c(N2CCN(Cc3cn(CCN4C(=O)/C(=N\O)c5cc(C)ccc54)nn3)C(C)C2)c(F)cc2c(=O)c(C(=O)O)cn(C3CC3)c12 (centres undefined) | 8 µg/mL (≈ 12.1 µM) | –
COc1c(N2CCN(Cc3cn(CCN4C(=O)C(=O)c5ccccc54)nn3)C(C)C2)c(F)cc2c(=O)c(C(=O)O)cn(C3CC3)c12 (centres undefined) | 4 µg/mL (≈ 6.35 µM) | –
COc1c(N2CCN(Cc3cn(CCN4C(=O)/C(=N\O)c5cc(F)ccc54)nn3)C(C)C2)c(F)cc2c(=O)c(C(=O)O)cn(C3CC3)c12 (centres undefined) | 1 µg/mL (≈ 1.51 µM) | –
CO/N=C1\C(=O)N(CCn2cc(CN3CCN(c4c(F)cc5c(=O)c(C(=O)O)cn(C6CC6)c5c4OC)CC3C)nn2)c2ccccc21 (centres undefined) | 1 µg/mL (≈ 1.52 µM) | –
COc1c(N2CCNC(C)C2)c(F)cc2c(=O)c(C(=O)O)cn(C3CC3)c12 (centres undefined) [GATIFLOXACIN] | 1 µg/mL (≈ 2.66 µM) | –
CO/N=C1\C(=O)N(CCn2cc(CN3CCN(c4c(F)cc5c(=O)c(C(=O)O)cn(C6CC6)c5c4OC)CC3C)nn2)c2ccc(F)cc21 (centres undefined) | 0.25 µg/mL (≈ 0.369 µM) | Ratio [3]: >=4 - 512; Ratio [4]: >=4 - 512; Ratio [5]: >=4 - 512
